# Measurements from PubChem BioAssay AID1885 (Broad Institute, 2009).
# Several values for one entry are separate records, joined by “and”; a condition that tells them apart may be missing. Equal entries are not always repeated. In all, about 300,000 compounds went through this assay and about 4,400 (1.5%) were called active.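 The calls were made as follows: active = mean inhibition across valid replicates above about 55% (limit read from the data); inconclusive = mean below that limit but half or more replicates reach it; inactive = mean below it, under half of replicates reach it.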 Many of the other results were omitted from the sample, so actives are more common in it than they were. More than one record can exist for a structure, and the calls need not agree.
# Assay: inhibitors of intracellular T. cruzi growth, primary screen, luminescence, NIH3T3 host cells (AID 1885);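 also: signal also drops with host cell toxicity which is not excluded here; 0% = plate median of DMSO wells and 100% = zero luminescence signal; higher percent means less beta-gal luminescence so fewer parasites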
# Conditions: T. cruzi beta-gal in NIH3T3, luminescence, 90 h; stronger effect = higher value; concentration not given here
# Method in brief: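 Material: NIH/3T3 host cells with β-galactosidase reporter T. cruzi; Input: 5,000 host fibroblasts per well; Medium: DMEM, 2% fetal bovine serum; Compound: 50 nL DMSO compound solution per well; Schedule: 3 h host attachment, then at least 90 h co-culture; Detection: luminescent β-galactosidase signal after 60 min lysis.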
row,Compound,inhibition
1,COc1ccc(N2CCN(C(=O)COC(=O)c3cccc(S(=O)(=O)Nc4ccccc4OC)c3)CC2)cc1,8.41% (inactive)
2,COc1ccc(CCN(C)C(=O)C2CCCN(Cc3ccc(OC)c(OC)c3)C2)cc1OC (centres undefined),66.2% (active) and 34.7% (inactive)
3,Cc1cccc(OCC(O)CN2CCN(CCN3C(=O)c4cccc5cccc(c45)C3=O)CC2)c1C (centres undefined),67.1% (active)
4,C=CCc1cc(C)ccc1OCCCn1ccnc1,36.6% (inactive)
5,CN(C)CCCN(C(=O)c1ccc(S(=O)(=O)N2CCCc3ccccc32)cc1)c1nc2ccc(F)cc2s1,22.9% (inactive)
6,Cc1ccccc1NCC(=O)N/N=C\c1ccc([N+](=O)[O-])s1,64.6% (active)
7,COc1ccccc1OCC(=O)Nc1ccccc1C(=O)NC1CC1,-5.39% (inactive)
8,CN(N)c1nc(N2CCCC2)nc(N2CCCC2)n1,-9.95% (inactive)
9,O=C(/C=C/c1ccc(Cl)c([N+](=O)[O-])c1)c1ccc(O)cc1,-0.939% (inactive)
10,CC(C)=NN1C(=O)c2ccccc2NC1(C)C,-9.69% (inactive)
11,OC(COc1ccc(Br)cc1)CN1CCCC1 (centres undefined),10.2% (inactive)
12,CN(C)CCN(C(=O)C1=COCCO1)c1nc2ccc(Cl)cc2s1,41.8% (inactive)
13,N#Cc1c(/N=C/N2CCCC2)oc(-c2ccccc2)c1-c1ccccc1,37.2% (inactive)
14,COc1cc2c(cc1OC)C(C(=O)NCc1ccco1)C1c3ccccc3CCN1C2=O (centres undefined),7.27% (inactive)
15,CN1CCN(c2ccc(NC(=O)c3ccc4c(c3)[nH]c(=O)n4Cc3ccc(F)cc3)cc2)CC1,65.8% (active)
16,COc1ccc(N2CC(NS(=O)(=O)c3ccc4ccccc4c3)CC2=O)cc1 (centres undefined),-4.61% (inactive)
17,COc1cc(C(=O)NNC(=O)c2ccc(S(=O)(=O)N3CCCCC3)cc2)cc(OC)c1OC,-12.8% (inactive)
18,S=C(Nc1ccc(Br)cc1Cl)NC1CCN(Cc2ccccc2)CC1,60.4% (active)
19,Cc1ccc(S(=O)(=O)c2c[nH]c3ccc(Cl)cc3c2=O)cc1,5.53% (inactive)
20,O=C1CN(C(=O)c2cc(F)cc(F)c2)c2ccccc2N1,-7.57% (inactive)
21,Cc1ccc2nc(NC(=O)C3CSC4(C)CCC(=O)N34)sc2c1 (centres undefined),-3.69% (inactive)
22,CC(C)c1nc(N2CCOCC2)c(C#N)c2c1COC(C)(C)C2,12.5% (inactive)
23,CCOc1ncccc1C(=O)NNC(=O)c1cccc(S(=O)(=O)Nc2ccccc2OC)c1,0.733% (inactive)
24,CCOc1ccc(/C=N/NC(N)=S)cc1,15.1% (inactive)
